We go through 31 compounds from ChEMBL document CHEMBL1765044, “3-Hydroxypyrimidine-2,4-diones as an inhibitor scaffold of HIV integrase” (J Med Chem, 2011).

A short description of series [1]: Inhibition of Human immunodeficiency virus recombinant integrase 3'-processing activity expressed in Escherichia coli after 60 mins using [32P]-labeled oligonucleotide substrate by densitometric analysis.
The nature of series [2]: Inhibition of HIV recombinant integrase strand transfer activity expressed in Escherichia coli after 60 mins using [32P]-labeled oligonucleotide substrate by densitometric analysis. More on the design: species or system Human immunodeficiency virus.
The subject of series [3] is Human immunodeficiency virus 1. The series can be described thus: Antiviral activity against Human immunodeficiency virus 1 3B infected in CEM-SS cells assessed as inhibition of viral replication after 6 days. The class given is functional, organism-based. The conditions noted are these: 144 h. The method, boiled down: (§1)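 CEM-SS cells mixed with pre-titered HIV-1 IIIB (titer chosen so virus-control wells lose 70–95% viability) plus compound in dose response, incubated 6 days. Viability read by MTS; controls are cells alone, cells+virus, cells+compound and compound alone. EC50 is the concentration protecting 50% against virus-induced loss; CC50 is the concentration killing 50% of cells; TI = CC50/EC50. AZT used as positive control.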

Another series relates to CEM-SS. The series can be described thus: (§2) Cytotoxicity against human CEM-SS cells infected with Human immunodeficiency virus 1 3B after 6 days by MTS assay. The class given is cell-based. The conditions noted are these: cem-ss, 144 h. The method, boiled down:
as §1

In series [4] the test system is Human immunodeficiency virus 1. The series can be described thus: Antiviral activity against Human immunodeficiency virus 1 3B infected in human CEM-SS cells assessed as cytoprotection against virus-induced toxicity at 10 uM after 6 days by MTS assay. The class given is functional. In a few lines:
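Single-concentration screen at 10 μM, run only on compounds with strand-transfer IC50 ≤10 μM. CPE reduction (%) and cell viability (%) assessed by MTS; AZT positive control.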

A short description of series [5]: Therapeutic index, ratio of CC50 for human CEM-SS cells to EC50 for Human immunodeficiency virus 1 3B. The class given is cell-based. Conditions: read-out: TI. In a few lines:
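CEM-SS cells mixed with HIV-1 IIIB and compound, incubated 6 days; virus pre-titered so control wells lose 70–95% viability. Cytoprotection (EC50) and cytotoxicity in uninfected compound-only wells (CC50) read by MTS from dose-response. TI calculated as CC50/EC50. Controls: cells only, virus only, and compound only (colorimetric). AZT served as positive control.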

For series [6], the system named is Human immunodeficiency virus 1. The series can be described thus: Antiviral activity against Human immunodeficiency virus 1 3B infected in CEM-SS cells assessed as reduction in virus-induced cytopathic effect at 10 uM after 6 days. The class given is functional. More on the design: scale not given: the % may be the effect or the level left. The method, boiled down: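 CEM-SS cells were mixed with pre-titered HIV-1 IIIB and the compound at a single 10 μM and incubated for 6 days. Virus dose was set to give 70–95% viability loss in virus-control wells. CPE reduction (cytoprotection) and cell viability were read by MTS. Plates included cell, virus, compound-toxicity and colorimetric control wells, with AZT as positive control.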

Series [7] relates to Human immunodeficiency virus 1. The conditions noted are these: NL4-3.
The nature of series [8]: Cytotoxicity against human MT4 cells infected with raltegravir-resistant Human immunodeficiency virus 1 4736-2. The class given is cell-based. The conditions noted are these: MT4 cells infected with raltegravir-resistant HIV-1 4736-2, read-out: TC50 (the source's name).
For series [9], the system named is Human immunodeficiency virus 1. The series is described as follows: Ratio of IC50 for Human immunodeficiency virus 1 NL4-3 integrase Y143R mutant to IC50 for wild-type Human immunodeficiency virus 1 NL4-3 integrase. The method, boiled down: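 Recombinant HIV-1 integrase (wild type or mutant) was expressed in E. coli, with 10% glycerol in all buffers. Reactions were stopped with EDTA/formamide dye. IC50 came from a logistic nonlinear fit; the ratio is IC50 mutant/WT from two independent experiments.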

The subject of series [10] is Human immunodeficiency virus 1. The series can be described thus: Fold resistance, ratio of EC50 for raltegravir-resistant Human immunodeficiency virus 1 1556-1 expressing integrase Y143C mutant to EC50 for raltegravir-resistant Human immunodeficiency virus 1 1556-1 expressing wild-type integrase. The class given is functional.
Series [11] in a line: Cytotoxicity against human MT4 cells infected with raltegravir-resistant Human immunodeficiency virus 1 1556-1. The class given is cell-based. Conditions: MT4 cells infected with raltegravir-resistant HIV-1 1556-1, read-out: TC50 (the source's name).
Series [12] is described as follows: as §2. The class given is cell-based. The conditions noted are these: CEM-SS cells infected with HIV-1 3B, read-out: TC50. In a few lines: as §1
Series [13] concerns Human immunodeficiency virus 1. Conditions: NL4-3. This is another data set of the same source.
The nature of series [14]: Cytotoxicity against human MT4 cells infected with raltegravir-resistant Human immunodeficiency virus 1 8070-2. The class given is cell-based. Conditions: MT4 cells infected with raltegravir-resistant HIV-1 8070-2, read-out: TC50 (the source's name).
Series [15] deals with Human immunodeficiency virus 1. The series can be described thus: Fold resistance, ratio for Human immunodeficiency virus 1 NL4-3 reverse transcriptase Y181C mutant to wild-type Human immunodeficiency virus 1 NL4-3 reverse transcriptase. In a few lines: (§3)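 HIV-1 NL4-3 strains carrying the reverse transcriptase K103N or Y181C mutation were tested in MAGI R5 cells, with the NNRTI TNK-651 as control. Fold-resistance is the mutant/wild-type ratio.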

Series [16] has as its system Human immunodeficiency virus 1. The series is described as follows: Fold resistance, ratio for Human immunodeficiency virus 1 NL4-3 reverse transcriptase K103N mutant to wild-type Human immunodeficiency virus 1 NL4-3 reverse transcriptase. The method, boiled down:
as §3

As for `CCc1c(Cc2ccccc2)n(COCc2ccccc2)c(=O)n(O)c1=O`, the values for the concentration for half-maximal inhibition (IC50) in series [1] and in series [2] were greater than 111 µM and 8.2 µM, respectively.

On to `CC(C)c1c(Cc2ccccc2)n(COCc2ccc(F)cc2F)c(=O)n(O)c1=O`, for which, in [3], the EC50 came to 2.1 µM. In addition, the IC50 in series [1] was greater than 111 µM; in series [2], 4.8 µM. The CC50 with CEM-SS is greater than 100 µM. For the same compound, in series [4], the Activity came out at 100%. In addition, the selectivity ratio in series [5] is greater than 47.

Turning to `CC(C)c1c(Cc2ccc(F)cc2)n(COCc2ccccc2)c(=O)n(O)c1=O`, the concentration giving a half-maximal response (EC50) in [3] was found to be 1.1 µM. Further, the IC50 is greater than 111 µM in [1] and 7.3 µM in [2]. Also, the CC50 with CEM-SS was greater than 20 µM. Further, in [4], the Activity turned out to be 100%. In addition, the selectivity ratio in series [5] was greater than 18.

For the compound `Cc1cn(COCc2ccccc2)c(=O)n(O)c1=O`, the IC50 in [1] is greater than 111 µM; in [2], 75 µM.

Turning to `CCc1c(Cc2ccccc2)c(=O)n(O)c(=O)n1COCc1ccccc1`, the IC50 in [1] is greater than 111 µM; in series [2] it was 36 µM.

For `CC(C)c1c(Cc2ccccc2)n(Cc2ccc(F)cc2)c(=O)n(O)c1=O`, the 50% inhibitory concentration (IC50) in [1] is greater than 111 µM; in series [2], 22 µM.

In the case of `CC(C)c1c(Cc2ccc(F)cc2)n(COCc2ccc(F)cc2)c(=O)n(O)c1=O`, the IC50 is greater than 111 µM in series [1] and 5.5 µM in series [2].

Turning to `CC(C)c1c(Cc2ccc(F)cc2)n(Cc2ccc(F)cc2)c(=O)n(O)c1=O`, the concentration for half-maximal inhibition (IC50) is greater than 111 µM in [1] and 73 µM in series [2].

Take `CCc1c(Cc2ccccc2)n(Cc2ccccc2)c(=O)n(O)c1=O`: the half-inhibitory concentration (IC50) in series [1] and in series [2] was greater than 111 µM each time.

Turning to `CC(C)c1c(Cc2ccccc2)n(COCc2ccc(F)cc2)c(=O)[nH]c1=O`, the IC50 in [1] and in [2] was greater than 111 µM throughout.

`CC(C)c1c(Cc2ccccc2)n(CCCCc2ccc(F)cc2)c(=O)n(O)c1=O`: the Activity in series [6] turned out to be 6%; in series [4], 94%. The IC50 in series [1] is greater than 111 µM; in series [2], 0.56 µM.

With `O=c1c2ccccc2n(Cc2ccc(F)cc2)c(=O)n1O`, in [1], the 50% inhibitory concentration (IC50) was greater than 111 µM.

For the compound `CC(C)c1c(Cc2ccc(F)cc2)n(Cc2ccccc2)c(=O)n(O)c1=O`, the figures for the concentration for half-maximal inhibition (IC50) in [1] and in [2] were greater than 111 µM and 32 µM, respectively.

For `CC(C)c1c(Cc2ccccc2)n(COCCc2ccc(F)cc2)c(=O)n(O)c1=O`, the figures for the Activity in series [6] and in series [4] were 27% and 83%, respectively. For the same compound, the IC50 in series [1] is greater than 111 µM; in series [2], 1.6 µM.

Take `CC(C)c1c(Cc2ccccc2)n(COCCCCc2ccc(F)cc2)c(=O)n(O)c1=O`: the Activity in series [6] was 12%; in [4], 88%. For the same compound, the IC50 is greater than 111 µM in series [1] and 4.5 µM in series [2].

Turning to `CC(C)c1c(Cc2ccccc2)n(COCCCc2ccc(F)cc2)c(=O)n(O)c1=O`, the Activity came to 30% in series [6] and 92% in series [4]. Moreover, the IC50 in [1] is greater than 111 µM; in series [2] it was 3.2 µM.

With `COn1c(=O)c(C(C)C)c(Cc2ccccc2)n(COCc2ccc(F)cc2)c1=O`, the 50% inhibitory concentration (IC50) in [1] and in [2] was greater than 111 µM each time.

Regarding `CCc1c(Cc2ccccc2)c(=O)[nH]c(=O)n1COCc1ccc(F)cc1`, the Activity worked out at 10% in series [6] and 92% in series [4].

On to `Cc1cn(Cc2ccccc2)c(=O)n(O)c1=O`, for which the IC50 in series [1] and in [2] was greater than 111 µM each time.

On to `Cc1cn(Cc2ccc(F)cc2)c(=O)n(O)c1=O`, for which the IC50 in series [1] and in [2] was greater than 111 µM in each case.

For the compound `CC(C)c1c(Cc2ccccc2)n(COCc2cccc(Cl)c2F)c(=O)n(O)c1=O`, the Ratio IC50 came out at 14 in [7], 5 in series [9] and 5 in series [13]. Besides, the CC50 in [8], in series [11] and in series [14] was 2 µM throughout. The EC50 in series [3] was found to be 0.95 µM. Moreover, the IC50 in series [1] is greater than 111 µM; in series [2], 2.3 µM. In series [10], the “Ratio EC50” value is recorded as greater than 1.7. Further, the CC50 at 144 h in series [12] was greater than 100 µM. The Activity in series [4] is recorded as 100%. Also, in series [5], the selectivity ratio was greater than 105.

Consider `CC(C)c1c(Cc2ccccc2)n(Cc2ccccc2)c(=O)n(O)c1=O`, for which the values for the IC50 in series [1] and in series [2] were greater than 111 µM and 28 µM, respectively.

For `CC(C)c1c(Cc2ccccc2)n(CCCc2ccc(F)cc2)c(=O)n(O)c1=O`, the Activity in series [6] is 12%; in series [4], 97%. Besides, the 50% inhibitory concentration (IC50) was greater than 111 µM in series [1] and 0.44 µM in series [2].

With `CCc1c(Cc2ccccc2)c(=O)n(O)c(=O)n1COCc1ccc(F)cc1`, the IC50 was greater than 111 µM in [1] and 11 µM in series [2].

In the case of `CC(C)c1c(Cc2ccccc2)n(CCc2ccc(F)cc2)c(=O)n(O)c1=O`, the IC50 in series [1] is greater than 111 µM; in [2], 46 µM.

As for `CCc1c(Cc2ccccc2)c(=O)[nH]c(=O)n1COCc1ccccc1`, the Activity in series [6] was 48%; in series [4], 100%.

Turning to `CCc1c(Cc2ccccc2)n(Cc2ccc(F)cc2)c(=O)n(O)c1=O`, the results for the 50% inhibitory concentration (IC50) in series [1] and in series [2] were greater than 111 µM and 24 µM, respectively.

For `CC(C)c1c(Cc2ccccc2)n(COCc2ccc(F)cc2)c(=O)n(C)c1=O`, the IC50 in [1] and in series [2] was greater than 111 µM in each case.

For the compound `CC(C)c1c(Cc2ccccc2)n(COCc2ccc(F)cc2)c(=O)n(O)c1=O`, the results for the Ratio in [15] and in series [16] were 48 and 16, respectively.

For the compound `Cc1nnc(C(=O)NC(C)(C)c2nc(C(=O)NCc3ccc(F)cc3)c(O)c(=O)n2C)o1` [RALTEGRAVIR], the Ratio IC50 in [7] worked out at 139; in series [9], 24; in [13], 8. The “Ratio EC50” value in series [10] was greater than 855.

With `O=c1c2ccccc2n(Cc2ccccc2)c(=O)n1O`, the half-maximal inhibitory concentration (IC50) in series [1] is greater than 111 µM.

Broadly, the IC50 is the concentration at which inhibition is half-maximal. The term EC50 denotes the concentration needed to bring the measured effect to its halfway point.
